{"data": "Assay results collected from several papers", "target": "Serine/threonine-protein kinase MARK2 (MARK2, Homo sapiens, UniProt Q7KZI7)", "note": "Protocols differ between the studies behind these lines."}
{"Structure (SMILES)": "O=c1[nH]c2ccccc2n1C1CCN(Cc2ccc(-c3[nH]c4cc5ncnc5cc4nc3-c3ccccc3)cc2)CC1", "test": "cell-free assay", "conditions": "0.5 µM", "endpoint": "remaining signal", "result": "92.2%"}
{"Structure (SMILES)": "Cn1cc(-c2cccc(N3CCc4c(sc5c4CC(C)(C)C5)C3=O)c2CO)cc(Nc2ccncn2)c1=O", "test": "enzyme activity, inhibitor", "conditions": "1 µM", "endpoint": "inhibition", "result": "10%"}
{"Structure (SMILES)": "C#Cc1n[nH]c2c(-c3cn([C@@H](C)c4ccccc4)c(=O)[nH]c3=O)cc(F)cc12", "test": "enzyme activity, inhibitor", "conditions": "0.1 µM", "endpoint": "inhibition", "result": "2%"}
{"Structure (SMILES)": "Cc1nn(C)cc1-c1nc2c(N3CCN(Cc4ccc(Cl)cc4)CC3)c(Cl)cnc2[nH]1", "test": "binding, competition with immobilised ligand", "conditions": "1 µM", "endpoint": "remaining binding", "result": "93%"}
{"Structure (SMILES)": "C#Cc1n[nH]c2c(-c3cn(C(C)c4ccccn4)c(=O)[nH]c3=O)cc(F)cc12 (stereo not shown)", "test": "enzyme activity, inhibitor", "conditions": "1 µM", "endpoint": "inhibition", "result": "5.8%"}
{"Structure (SMILES)": "CC(C)(C)c1cc(C=C(C#N)C#N)cc(Br)c1O", "test": "enzyme activity, inhibitor", "conditions": "0.5 µM", "endpoint": "remaining activity", "result": "81.6%"}
{"Structure (SMILES)": "Cn1cc(-c2cc(F)cc(N3CCn4c(cc5c4CCCC5)C3=O)c2CO)cc(Nc2ccc(N3CCN(C4COC4)CC3)cn2)c1=O", "test": "enzyme activity, inhibitor", "conditions": "0.1 µM", "endpoint": "inhibition", "result": "14%"}
{"Structure (SMILES)": "Nc1ncc(-c2nc(N3CCOCC3)nc(N3CCOCC3)n2)c(C(F)F)n1", "test": "binding, competition with immobilised ligand", "conditions": "10 µM", "endpoint": "remaining binding", "result": "77%"}
{"Structure (SMILES)": "Cn1cncc1[C@](O)(COc1ccc(C#N)cc1-c1ccc(OC(F)(F)F)cc1)c1ccc(C#N)cc1", "test": "cell-free assay, competition with immobilised ligand", "conditions": "1 µM", "endpoint": "remaining binding", "result": "95%"}
{"Structure (SMILES)": "COc1ncccc1-c1cnn2ccc(N3CCN(C(=O)OC(C)C)CC3)nc12", "test": "binding, competition with immobilised ligand", "conditions": "1 µM", "endpoint": "remaining binding", "result": "80%"}
